Assay results of several laboratories.
Each line is one published result; the experiments were not run side by side.
Effect on: metabolic stability
Matrix: liver microsomes

| Structure (SMILES) | test system | setting | compound remaining |
| --- | --- | --- | --- |
| Cc1ccc2c(c1)nc(/C=C/c1cccc3cccnc13)n2-c1ccccc1 | rat | 1.5 µM, 5 min | 75.4% |
| Cc1ncsc1-c1ccc(CNC(=O)[C@@H]2C[C@@H](O)CN2C(=O)[C@@H](NC(=O)CCCCCCCCCCNC(=O)O[C@H]2C[C@@H](C)C=C3C=C[C@H](C)[C@H](CC[C@@H]4C[C@@H](O)CC(=O)O4)[C@H]32)C(C)(C)C)cc1 | mouse | 1 µM, 45 min, pH 7.4 | 1.42% |
| N#Cc1ccc(C[C@@H](NC(=O)Nc2ccc([N+](=O)[O-])cc2)C(=O)NCC2(c3ccccc3)CC2)cc1 | rat | 10 µM, 30 min, pH 7.4 | > 20% |
| CS(=O)(=O)c1ccc(-c2cnc(N)c(-c3ccc(C(F)(F)F)nc3)c2)cc1 | male CD-1 mouse | 1 µM, 30 min | > 99% |
| [O-][S+](CCN1CCCN(CC(O)Cc2ccccc2)CC1)C(c1ccc(F)cc1)c1ccc(F)cc1 (stereo not shown) | rat | 10 µM, 1 h, pH 7.4 | 0% |
| CCCn1nc(C(=O)N2CCCCC2)c2c1CCC(NCCN1CCCCC1)C2 (stereo not shown) | mouse | 10 µM, 1 h | 54% |
| Cc1ccc2c(c1)nc(CCc1cccc3cccnc13)n2-c1ccccc1 | rat | 1.5 µM, 45 min | 0.05% |
| CCCn1nc(C(=O)N2CCCCC2)c2c1CCC(NCc1ccc(N3CCCCC3)cc1)C2 (stereo not shown) | mouse | 10 µM, 1 h | 47% |
| N#Cc1ccc(C[C@@H](NC(=O)Nc2ccc(F)cc2)C(=O)NCC2(c3ccc(OC(F)(F)F)cc3)CC2)cc1 | rat | 10 µM, 30 min, pH 7.4 | > 80% |
| O=C(Nc1ccc(S(=O)(=O)N2CCC(Cl)CC2)cc1)c1ccc([N+](=O)[O-])o1 | mouse | 1 µM, 1 h, pH 7.4 | 0.02% |
